Measurements as given in ChEMBL document CHEMBL1123042, “Ring-substituted 1,1,2,2-tetraalkylated 1,2-bis(hydroxyphenyl)ethanes. 4. Synthesis, estrogen receptor binding affinity, and evaluation of antiestrogenic and mammary tumor inhibiting activity of symmetrically disubstituted 1,1,2,2-tetramethyl-1,2-bis(hydroxyphenyl)ethanes” (1985).
“And” between values parts separate entries of the source, which are not always exact repeats. Equal values may be shown once.

Columns and labels:
[1] = target: T1, Estrogen receptor (Mus musculus) (UniProt O08537+P19785); test: Anti-uterotrophic effect in mice at 0 ug; format: functional
Method in brief: (§1)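 Immature NMRI mice, 20 days old (14.5 ± 1.2 g), randomly grouped 10 per group. Given daily subcutaneous test compound in 0.1 mL olive oil for 3 days, together with estrone to stimulate uterine growth. Uteri taken 24 h after last injection, fixed in Bouin's solution, washed, dried and weighed. Read-out is inhibition of estrone-stimulated uterine growth.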

[2] = target: T1, Estrogen receptor (Mus musculus); test: Uterotrophic effect in mice at 0 ug; format: functional, tissue-based; conditions: Uterus
Method in brief: (§2)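 Immature female NMRI mice, 20 days old (14.5 ± 1.2 g), 10 per randomized group. Received test compound subcutaneously in 0.1 mL olive oil daily for 3 days. Uteri removed 24 h after final dose, Bouin-fixed, washed, dried and weighed to measure stimulation of uterine growth.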

[3] = target: Estrogen receptor (Bos taurus) (UniProt Q9XSB5+P49884); test: Relative binding affinity for calf uterine estrogen receptor compared to [3H]estradiol; format: protein assay
Method in brief: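 Competition binding with calf uterine cytosol and [3H]estradiol, incubated 16 h at 4 °C and stopped with dextran-coated charcoal. Supernatant radioactivity counted after centrifugation. Six competitor concentrations spanned 50% displacement on a semilog plot. RBA = (molar E2 concentration / competitor concentration each giving 50% reduction of bound [3H]E2) × 100.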

[4] = target: T1, Estrogen receptor (Mus musculus); test: Uterotrophic effect in mice at 10 ug; format: functional, tissue-based; conditions: Uterus; method in brief: as §2
[5] = target: T1, Estrogen receptor (Mus musculus); test: Percent inhibition of estrone stimulated uterine growth in mice at 50 […]; format: functional; method in brief: as §1
[6] = target: T1, Estrogen receptor (Mus musculus); test: Anti-uterotrophic effect in mice at 500 ug; format: functional; method in brief: as §1
[7] = target: T1, Estrogen receptor (Mus musculus); test: Uterotrophic effect in mice at 1000 ug; format: functional, tissue-based; conditions: Uterus; method in brief: as §2
[8] = target: T1, Estrogen receptor (Mus musculus); test: Uterotrophic effect in mice at 1 ug; format: functional, tissue-based; conditions: Uterus; method in brief: as §2
[9] = target: T1, Estrogen receptor (Mus musculus); test: Percent inhibition of estrone stimulated uterine growth in mice at 500 […]; format: functional; method in brief: as §1
[10] = target: T1, Estrogen receptor (Mus musculus); test: Uterotrophic effect in mice at 100 ug; format: functional, tissue-based; conditions: Uterus; method in brief: as §2
[11] = target: T1, Estrogen receptor (Mus musculus); test: Anti-uterotrophic effect in mice at 5 ug; format: functional; method in brief: as §1
[12] = target: T1, Estrogen receptor (Mus musculus); test: Anti-uterotrophic effect in mice at 50 ug; format: functional; method in brief: as §1
[13] = target: T1, Estrogen receptor (Mus musculus); test: Uterotrophic effect in mice at 24 ug; format: functional, tissue-based; conditions: Uterus; method in brief: as §2
[14] = target: T1, Estrogen receptor (Mus musculus); test: Uterotrophic effect in mice at 250 ug; format: functional, tissue-based; conditions: Uterus; method in brief: as §2
[15] = target: T1, Estrogen receptor (Mus musculus); test: Uterotrophic effect in mice at 80 ug; format: functional, tissue-based; conditions: Uterus; method in brief: as §2
[16] = target: T1, Estrogen receptor (Mus musculus); test: Uterotrophic effect in mice at 8 ug; format: functional, tissue-based; conditions: Uterus; method in brief: as §2
[17] = tested on: Rattus norvegicus; test: Percent change in body weight in DMBA-induced mammary carcinoma in rats after 7 day therapy at 2 mg/kg/day; format: functional
[18] = tested on: Rattus norvegicus; test: Percent reduction in tumor size (<50%) in DMBA-induced mammary carcinoma in rats at 2 mg/kg/day; format: functional
[19] = target: T1, Estrogen receptor (Mus musculus); test: Percent inhibition of estrone stimulated uterine growth in mice at 1000 […]; format: functional; method in brief: as §1
[20] = target: T1, Estrogen receptor (Mus musculus); test: Percent inhibition of estrone stimulated uterine growth in mice at 10 […]; format: functional; method in brief: as §1
[21] = tested on: Rattus norvegicus; test: Percent remission in DMBA-Induced Mammary Carcinoma in rats at 5 mg/kg/day; format: functional
[22] = target: T1, Estrogen receptor (Mus musculus); test: Anti-uterotrophic effect in mice at 1 ug; format: functional; method in brief: as §1
[23] = tested on: Rattus norvegicus; test: Percent unchanged tumor size (51-150%) in DMBA-induced mammary carcinoma in rats at 5 mg/kg/day; format: functional
[24] = tested on: Rattus norvegicus; test: Percent change in body weight in DMBA-induced mammary carcinoma in rats after 7 day therapy at 5 mg/kg/day; format: functional
[25] = target: T1, Estrogen receptor (Mus musculus); test: Anti-uterotrophic effect in mice at 10 ug; format: functional; method in brief: as §1
[26] = target: T1, Estrogen receptor (Mus musculus); test: Anti-uterotrophic effect in mice at 1000 ug; format: functional; method in brief: as §1
[27] = tested on: Rattus norvegicus; test: Percent remission in DMBA-Induced Mammary Carcinoma in rats at 2 mg/kg/day; format: functional
[28] = target: T1, Estrogen receptor (Mus musculus); test: Percent inhibition of estrone stimulated uterine growth in mice at 100 […]; format: functional; method in brief: as §1
[29] = tested on: Rattus norvegicus; test: Percent change in tumor area in DMBA-induced carcinoma in rats after 28 day therapy at 2 mg/kg; format: functional
[30] = target: T1, Estrogen receptor (Mus musculus); test: Anti-uterotrophic effect in mice at 100 ug; format: functional; method in brief: as §1
[31] = tested on: Rattus norvegicus; test: Percent change in tumor area in DMBA-induced carcinoma in rats after 28 day therapy at 5 mg/kg; format: functional
[32] = target: T1, Estrogen receptor (Mus musculus); test: Anti-uterotrophic effect in mice at 0.1 ug; format: functional; method in brief: as §1
[33] = tested on: Rattus norvegicus; test: Percent increase in tumor size (>150%) in DMBA-induced mammary carcinoma in rats at 2 mg/kg/day; format: functional
[34] = tested on: Rattus norvegicus; test: ercent reduction in tumor size (<50%) in DMBA-induced mammary carcinoma in rats at 5 mg/kg/day; format: functional
[35] = tested on: Rattus norvegicus; test: Percent increase in tumor size (>150%) in DMBA-induced mammary carcinoma in rats at 5 mg/kg/day; format: functional
[36] = tested on: Rattus norvegicus; test: Percent unchanged tumor size (51-150%) in DMBA-induced mammary carcinoma in rats at 2 mg/kg/day; format: functional
[37] = target: T1, Estrogen receptor (Mus musculus); test: Percent inhibition of estrone stimulated uterine growth in mice at 5 […]; format: functional; method in brief: as §1
[38] = tested on: Rattus norvegicus; test: Percent reduction in tumor size (<50%) in DMBA-induced mammary carcinoma in rats at 5 mg/kg/day; format: functional
[39] = target: T1, Estrogen receptor (Mus musculus)
[40] = target: T1, Estrogen receptor (Mus musculus); conditions: Uterus

T1 sequence (O08537 whole entry, looked up): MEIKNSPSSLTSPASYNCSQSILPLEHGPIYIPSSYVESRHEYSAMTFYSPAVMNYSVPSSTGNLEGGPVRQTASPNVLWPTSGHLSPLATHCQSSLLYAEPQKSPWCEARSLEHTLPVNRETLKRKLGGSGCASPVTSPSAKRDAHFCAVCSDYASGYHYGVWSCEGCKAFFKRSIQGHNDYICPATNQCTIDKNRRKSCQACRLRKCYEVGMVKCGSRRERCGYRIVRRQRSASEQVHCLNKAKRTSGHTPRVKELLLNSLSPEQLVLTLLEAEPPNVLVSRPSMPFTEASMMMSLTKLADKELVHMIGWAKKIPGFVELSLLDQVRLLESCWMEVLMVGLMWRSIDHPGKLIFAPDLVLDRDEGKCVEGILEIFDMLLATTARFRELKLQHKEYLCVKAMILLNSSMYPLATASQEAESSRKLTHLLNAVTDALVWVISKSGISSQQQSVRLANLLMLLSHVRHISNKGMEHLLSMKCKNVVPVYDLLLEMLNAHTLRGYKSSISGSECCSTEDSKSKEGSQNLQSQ
T1 sequence (P19785 whole entry, looked up): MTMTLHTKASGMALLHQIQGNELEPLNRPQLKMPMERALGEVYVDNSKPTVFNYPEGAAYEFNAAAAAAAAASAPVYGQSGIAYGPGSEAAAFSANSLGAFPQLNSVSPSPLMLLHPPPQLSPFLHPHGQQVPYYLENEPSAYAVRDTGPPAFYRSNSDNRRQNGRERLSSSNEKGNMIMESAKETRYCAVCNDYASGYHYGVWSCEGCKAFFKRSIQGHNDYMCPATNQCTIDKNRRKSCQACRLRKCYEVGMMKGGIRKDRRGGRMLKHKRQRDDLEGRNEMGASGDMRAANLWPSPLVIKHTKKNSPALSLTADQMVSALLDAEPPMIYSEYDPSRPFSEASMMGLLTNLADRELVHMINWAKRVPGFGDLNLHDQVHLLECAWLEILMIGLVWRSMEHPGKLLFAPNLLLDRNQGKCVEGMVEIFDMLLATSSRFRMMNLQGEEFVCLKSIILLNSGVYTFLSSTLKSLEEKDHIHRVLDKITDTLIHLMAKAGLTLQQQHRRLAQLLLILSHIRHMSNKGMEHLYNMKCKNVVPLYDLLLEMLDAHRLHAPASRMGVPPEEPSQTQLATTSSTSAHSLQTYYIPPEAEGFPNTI

`CC(C)(c1ccc(O)cc1Cl)C(C)(C)c1ccc(O)cc1Cl` was tested, and the Effect [1] was 13.7, the Effect [2] was 13.7 and the relative binding affinity (RBA) [3] was 3.4. It also gave an Effect [4] of 51.5, an inhibition [5] of 17% and an Effect [6] of 35.2. It also gave an Effect [7] of 35.2, an Effect [8] of 35.8 and an inhibition [9] of 29%. For the same compound, the Effect [10] was 32.7, the Effect [11] was 48.4 and the Effect [12] was 38.9.
`Cc1cc(O)ccc1C(C)(C)C(C)(C)c1ccc(O)cc1C` was tested, and the Effect [1] was 13.7, the Effect [2] was 11.1 and the relative binding affinity (RBA) [3] was 2.6. The Effect [4] was 22.2, the Effect [6] was 37.3 and the Effect [7] was 38. For the same compound, the Effect [8] was 16.6, the inhibition [9] was 22% and the Effect [10] was 28. The Effect [11] was 51.2 and the Effect [12] was 50.
Compound `Cc1ccc(O)cc1C(C)(C)C(C)(C)c1cc(O)ccc1C` has a relative binding affinity (RBA) [3] of 0.9.
Compound `COc1cc(O)ccc1C(C)(C)C(C)(C)c1ccc(O)cc1OC` has a relative binding affinity (RBA) [3] of 0.45.
With `COc1ccc(O)cc1C(C)(C)C(C)(C)c1cc(O)ccc1OC` the relative binding affinity (RBA) [3] was < 0.01.
For `CC(C)(c1cccc(O)c1)C(C)(C)c1cccc(O)c1`, the Effect [13] was 15.7, the Effect [2] was 9.2 and the relative binding affinity (RBA) [3] was 3. For the same compound, the Effect [14] was 14.6, the Effect [15] was 15.4 and the Effect [16] was 9.8. The Effect [7] was 13.4.
`CC(C)(c1cc(O)cc(Cl)c1)C(C)(C)c1cc(O)cc(Cl)c1` showed a relative binding affinity (RBA) [3] of 0.01.
`CC(C)(c1ccc(O)cc1F)C(C)(C)c1ccc(O)cc1F` was tested, and the Effect [1] was 13.8, the Change of weight [17] was -3.1% and the Effect [2] was 16.4. It also gave a Change of size [18] of 4%, a relative binding affinity (RBA) [3] of 6.4 and an inhibition [19] of 40%. The inhibition [20] was 20%, the Remission [21] was 74% and the Effect [22] was 49.9. It also gave a Change of size [23] of 3%, an Effect [4] of 38.8 and a Change of weight [24] of -4%. It also gave an Effect [25] of 41, an Effect [26] of 34.2 and a Remission [27] of 64%. The inhibition [28] was 35%, the Change of area [29] was 22% and the Effect [30] was 35.9. It also gave an Effect [7] of 38.5, an Effect [8] of 27 and a Change of area [31] of -47%. For the same compound, the Effect [32] was 47.7, the Effect [10] was 42.6 and the Change of size [33] was 18%. It also gave a Change of size [34] of 10%, a Change of size [35] of 13% and a Change of size [36] of 14%.
Compound `CC(C)(c1ccc(O)cc1)C(C)(C)c1ccc(O)cc1` has an Effect [13] of 15.7, an Effect [2] of 9.2 and a relative binding affinity (RBA) [3] of 3.6. For the same compound, the Effect [14] was 13.3, the Effect [15] was 15.8 and the Effect [16] was 10.6. For the same compound, the Effect [7] was 14.3.
For `CC(C)(c1cc(O)ccc1Cl)C(C)(C)c1cc(O)ccc1Cl`, the Effect [1] was 13.7, the Effect [2] was 11.1 and the relative binding affinity (RBA) [3] was 3.5. The Effect [4] was 22.6, the Inhibition (alpha = 0.01) [5] was 36% and the Effect [6] was 37.8. The inhibition [37] was 7%, the Effect [7] was 35.7 and the Effect [8] was 14.7. The Inhibition (alpha = 0.01) [9] was 27%, the Effect [10] was 33 and the Effect [12] was 44.2 and 34.9.
Compound `CC(C)(c1cc(O)ccc1F)C(C)(C)c1cc(O)ccc1F` has an Effect [1] of 13.7, a Change of weight [17] of 3.5% and an Effect [2] of 9.7. It also gave a Remission [18] of 7%, a relative binding affinity (RBA) [3] of 4 and a Remission [21] of 0%. It also gave a Change of size [23] of 7%, an Effect [4] of 16.6 and a Change of weight [24] of 2.9%. It also gave an inhibition [5] of 29%, a Remission [27] of 0% and an Effect [6] of 32.5. It also gave a Change of area [29] of 441%, an Effect [7] of 35.6 and an Effect [8] of 15.4. It also gave a Change of size [38] of 4%, a Change of area [31] of 396% and an inhibition [9] of 43%. For the same compound, the Effect [10] was 22.6, the Change of size [33] was 77% and the Effect [11] was 48.6. The Change of size [35] was 89%, the Change of size [36] was 16% and the Effect [12] was 37.2.
Work on `C[C@]12CC[C@@H]3c4ccc(O)cc4CC[C@H]3[C@@H]1CCC2=O` yielded a uterine weight [39] of 47.8 mg/100 g and a uterine weight [40] of 45.3 mg/100 g.
